{"source": "ChEMBL document CHEMBL4680131", "about": "“Fangchinoline derivatives induce cell cycle arrest and apoptosis in human leukemia cell lines via suppression of the PI3K/AKT and MAPK signaling pathway” (Eur J Med Chem, 2020)", "key": {"[1]": {"test_system": "HEL", "assay": "Induction of cell cycle arrest in human HEL cells assessed as up regulation of p21 incubated for 1 hr by Western blot analysis", "format": "functional, cell-based", "procedure,_shortened": "(§1)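 HEL cells were lysed in RIPA after compound or DMSO treatment. Lysates were run on 10% SDS-PAGE, transferred to PVDF and blocked in 5% BSA for 1 h. Blots were probed overnight at 4 °C with antibodies to PARP, caspase-3, caspase-9, c-MYC or p21, then HRP secondary for 2 h, and detected by ECL. β-actin served as loading control.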"}, "[2]": {"test_system": "HEL", "assay": "Potency index, ratio of fangchinoline IC50 to test compound IC50 for human HEL cells", "format": "functional"}, "[3]": {"test_system": "HEL", "assay": "Antiproliferative activity against human HEL cells assessed as reduction in cell viability at 0.5 to 2 uM by MTT assay", "format": "functional, cell-based", "conditions": "dose 0.5-2 µM, time 12.0 hrs, TDE = time-dependent effect", "procedure,_shortened": "(§2)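 HEL cells were kept in RPMI with 5% FBS at 37 °C and 5% CO2. They were seeded at 1×10^4/well and given 24 h before dosing. Exposure ran 12, 24, 36, 48 or 72 h, then MTT was added for 4 h, formazan dissolved in DMSO, and absorbance read at 490 nm. Triplicate wells, repeated at least three times.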"}, "[4]": {"test_system": "HEL", "assay": "Induction of apoptosis in human HEL cells assessed as viable cells by Annexin-V/propidium iodide staining-based flow cytometric analysis (reference value: 96.62%)", "format": "functional"}, "[5]": {"test_system": "HEL", "assay": "Induction of apoptosis in human HEL cells assessed as late apoptotic cells by Annexin-V/propidium iodide staining-based flow cytometric analysis (reference value: 0.76%)", "format": "functional"}, "[6]": {"assay": "Inhibition of AKT (unknown origin) by ELISA assay", "set-up": "species or system Homo sapiens", "procedure,_shortened": "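Akt kinase activity kit run per the manufacturer's protocol. Akt source was lysate of compound-treated human leukemia HEL cells, purified on a Mono Q anion-exchange column before the kinase measurement. HEL cells were grown in RPMI with 5% FBS at 37 °C and 5% CO2. The value is reported as an IC50.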"}, "[7]": {"test_system": "HEL", "assay": "Induction of apoptosis in human HEL cells assessed as increase in caspase 9 cleavage by Western blot analysis", "format": "functional, cell-based", "procedure,_shortened": "as §1"}, "[8]": {"test_system": "MDA-MB-231", "assay": "Potency index, ratio of vincristine IC50 to test compound IC50 for human MDA-MB-231 cells", "format": "functional"}, "[9]": {"test_system": "MCF7", "assay": "Potency index, ratio of fangchinoline IC50 to test compound IC50 for human MCF-7 cells", "format": "functional"}, "[10]": {"test_system": "HEL", "assay": "Induction of apoptosis in human HEL cells assessed as necrotic cells by Annexin-V/propidium iodide staining-based flow cytometric analysis (reference value: 0.34%)", "format": "functional"}, "[11]": {"test_system": "K562", "assay": "Cytotoxicity against human K562 cells assessed as reduction in cell viability incubated for 48 hrs by MTT assay", "format": "functional, cell-based", "conditions": "K562, 48 h", "procedure,_shortened": "(§3)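 MTT viability after 48 h exposure. Cells (1×10^4/well) were allowed 24 h at 37 °C before dosing. Leukemia lines were grown in RPMI and breast lines in high-glucose DMEM, each with 5% FBS under 5% CO2. MTT was added for 4 h, formazan dissolved in DMSO, and absorbance read at 490 nm. Triplicate wells; values averaged over at least 3 independent experiments.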"}, "[12]": {"test_system": "HEL", "assay": "Potency index, ratio of vincristine IC50 to test compound IC50 for human HEL cells", "format": "functional"}, "[13]": {"test_system": "HEL", "assay": "Antiproliferative activity against human HEL cells assessed as reduction in cell viability incubated for 12 to 72 hrs by MTT assay", "format": "functional, cell-based", "conditions": "dose 0.5-2 µM, time 12-72 hrs", "procedure,_shortened": "as §2"}, "[14]": {"test_system": "MCF7", "assay": "Cytotoxicity against human MCF-7 cells assessed as reduction in cell viability incubated for 48 hrs by MTT assay", "format": "functional, cell-based", "conditions": "MCF7, 48 h", "procedure,_shortened": "as §3"}, "[15]": {"test_system": "HEL", "assay": "Inhibition of ERK phosphorylation in human HEL cells at 2.5 uM after 8 hrs by Western blot analysis", "format": "cell-based", "procedure,_shortened": "(§4)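 HEL cells were treated with 2.5 µM for 8 h, with DMSO as control. RIPA lysates were run on 10% SDS-PAGE and transferred to PVDF. Blots were blocked in 5% BSA, incubated overnight at 4 °C with antibodies to total and phospho Akt, ERK and JNK, then HRP secondary, and detected by ECL. Bands were normalized to β-actin; means ± SD of triplicates in three independent runs; t-test.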"}, "[16]": {"test_system": "HEL", "assay": "Inhibition of Akt in human HEL cells assessed as PI3K/AKT phosphorylation at 2.5 uM after 8 hrs by Western blot analysis", "format": "cell-based", "procedure,_shortened": "as §4"}, "[17]": {"test_system": "HEL", "assay": "Induction of cell cycle arrest in human HEL cells assessed as down regulation of cMyc incubated for 1 hr by Western blot analysis", "format": "functional, cell-based", "procedure,_shortened": "as §1"}, "[18]": {"test_system": "HEL", "assay": "Induction of apoptosis in human HEL cells assessed as increase in PARP cleavage by Western blot analysis", "format": "functional, cell-based", "procedure,_shortened": "as §1"}, "[19]": {"test_system": "HEL", "assay": "Cytotoxicity against human HEL cells assessed as reduction in cell viability incubated for 48 hrs by MTT assay", "format": "functional, cell-based", "procedure,_shortened": "as §3"}, "[20]": {"test_system": "HEL", "assay": "Induction of apoptosis in human HEL cells assessed as increase in JNK phosphorylation at 2.5 uM after 8 hrs by Western blot analysis", "format": "functional, cell-based", "procedure,_shortened": "as §4"}, "[21]": {"test_system": "HEL", "assay": "Induction of apoptosis in human HEL cells assessed as increase in caspase 3 cleavage by Western blot analysis", "format": "functional, cell-based", "procedure,_shortened": "as §1"}, "[22]": {"test_system": "MCF7", "assay": "Potency index, ratio of vincristine IC50 to test compound IC50 for human MCF-7 cells", "format": "functional"}, "[23]": {"test_system": "HEL", "assay": "Induction of cell cycle arrest in human HEL cells assessed as accumulation of cells at G0/G1 phase measured after 1 hrs by flow cytometry", "format": "functional, cell-based", "procedure,_shortened": "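HEL cells (2×10^5/well) were given DMSO or compound, then fixed in ice-cold 70% ethanol at 4 °C overnight and washed in PBS. Cells were stained 1 h at 37 °C in the dark with PBS containing 50 µg/mL PI and 100 µg/mL RNase. DNA content was analyzed by flow cytometry.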"}, "[24]": {"test_system": "MDA-MB-231", "assay": "Cytotoxicity against human MDA-MB-231 cells assessed as reduction in cell viability incubated for 48 hrs by MTT assay", "format": "functional, cell-based", "conditions": "MDA-MB-231, 48 h", "procedure,_shortened": "as §3"}, "[25]": {"test_system": "MDA-MB-231", "assay": "Potency index, ratio of fangchinoline IC50 to test compound IC50 for human MDA-MB-231 cells", "format": "functional"}, "[26]": {"test_system": "HEL", "assay": "Induction of apoptosis in human HEL cells assessed as early apoptotic cells by Annexin-V/propidium iodide staining-based flow cytometric analysis (reference value: 2.26%)", "format": "functional"}}, "note": "Activity calls are given as the source filed them. No cut-off for these calls is given here."}
{"smiles": "COc1ccc2cc1Oc1ccc(cc1)C[C@H]1c3cc(c(OC)cc3CCN1C)Oc1c(OC(=O)C3CCCS3)c(OC)cc3c1[C@H](C2)N(C)CC3", "note": "(stereo partly specified)", "values": [{"measurement": "Activity", "setting": "[1]", "result": "Active"}, {"measurement": "Ratio IC50", "setting": "[2]", "result": 15}, {"measurement": "Activity", "setting": "[3]", "result": "Tde"}, {"measurement": "Activity", "setting": "[4]", "result": 48.12, "unit": "%"}, {"measurement": "Activity", "setting": "[5]", "result": 27.92, "unit": "%"}, {"measurement": "IC50", "setting": "[6]", "result": 550, "unit": "nM"}, {"measurement": "Activity", "setting": "[7]", "result": "Active"}, {"measurement": "Ratio IC50", "setting": "[8]", "result": 10}, {"measurement": "Ratio IC50", "setting": "[9]", "result": 9}, {"measurement": "Activity", "setting": "[10]", "result": 3.38, "unit": "%"}, {"measurement": "IC50", "setting": "[11]", "result": 1530, "unit": "nM"}, {"measurement": "Ratio IC50", "setting": "[12]", "result": 10}, {"measurement": "Activity", "setting": "[13]", "result": "Dose-dependent effect"}, {"measurement": "IC50", "setting": "[14]", "result": 4010, "unit": "nM"}, {"measurement": "inhibition", "setting": "[15]", "result": "Active"}, {"measurement": "inhibition", "setting": "[16]", "result": "Active"}, {"measurement": "Activity", "setting": "[17]", "result": "Active"}, {"measurement": "Activity", "setting": "[18]", "result": "Active"}, {"measurement": "IC50", "setting": "[19]", "result": 1520, "unit": "nM"}, {"measurement": "Activity", "setting": "[20]", "result": "Active"}, {"measurement": "Activity", "setting": "[21]", "result": "Active"}, {"measurement": "Ratio IC50", "setting": "[22]", "result": 10}, {"measurement": "Activity", "setting": "[23]", "result": "Active"}, {"measurement": "IC50", "setting": "[24]", "result": 1600, "unit": "nM"}, {"measurement": "Ratio IC50", "setting": "[25]", "result": 36}, {"measurement": "Activity", "setting": "[26]", "result": 19.97, "unit": "%"}]}
